How the values were obtained:
[1] = molecular target: T1, GABA-A receptor; anion channel (Bos taurus) (UniProt P10063+P08220+P20237+P08219+P10064+P22300); assay: GABA ratio is measured by IC50 (compound)/IC50 (compound at 10 uM GABA; type: protein-complex assay
Method in brief: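 [³H]flunitrazepam (0.2 nM) displacement in bovine brain membranes; IC50 from log-probit plots, measured without and with 10 μM GABA. Ratio = IC50 without GABA / IC50 with GABA, from five independent experiments; compounds dissolved in DMSO.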

[2] = molecular target: GABA-A receptor; anion channel; assay: Binding affinity to BZR receptor on bovine cerebral cortex by [3H]flunitrazepam displacement.; type: tissue-based
Method in brief: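 Compounds first screened at 10 μM, then IC50 from log-probit plots and Ki derived from it. Ki given as mean ± SEM of four determinations.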

[3] = molecular target: T1, GABA-A receptor; anion channel (Bos taurus); assay: Binding affinity to BZR receptor of bovine cerebral cortex by [3H]flunitrazepam displacement at 10 uM; type: tissue-based
Method in brief: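 Percent inhibition of specific binding measured with test compound at 10 μM, dissolved in DMSO.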

Structure (SMILES) | Ratio [1] | Ki [2] | inhibition [3]
Oc1nc2ccccc2n2cc(-c3ccccc3)nc12 | 1.36 | 42.3 nM | 
Oc1ccc(-c2nc3c(O)nc4ccccc4n3n2)cc1 | 0.9 | 67.5 nM | 
Cn1c(=O)c2nc(-c3ccccc3)cn2c2ccccc21 |  |  | 2%
COc1ccc(-c2nc3c(O)nc4ccccc4n3n2)cc1 | 1.04 | 87.8 nM | 
Oc1nc2ccc(Cl)cc2n2nc(-c3cccs3)nc12 | 1.09 |  | 
Oc1nc2ccccc2n2nc(-c3ccco3)nc12 | 1.05 | 71.2 nM | 
COc1ccc(-c2nc3c(O)nc4ccc(Cl)cc4n3n2)cc1 | 1.03 |  | 
Oc1nc2ccc(Cl)cc2n2nc(-c3ccsc3)nc12 | 0.8 |  | 
COc1ccc(-c2cn3c(n2)c(O)nc2ccccc23)cc1 | 1.21 | 56.4 nM | 

Further compounds by falling Ki [2], results first:

Ratio [1] | Ki [2] | inhibition [3] | Structure (SMILES)
0.82 | 32.8 nM |  | Oc1nc2ccc(Cl)cc2n2nc(-c3cccc(F)c3)nc12
0.88 | 29.8 nM |  | Oc1ccc(-c2nc3c(O)nc4ccc(Cl)cc4n3n2)cc1
0.92 | 21.8 nM |  | Oc1nc2ccccc2n2nc(-c3cccs3)nc12
 | 17.4 nM |  | O=c1[nH]c2ccc(Cl)cc2n2nc(-c3cccs3)nc12
1.13 | 15.9 nM |  | Oc1nc2ccccc2n2cc(-c3cccs3)nc12
 | 15.9 nM |  | O=c1[nH]c2ccc(Cl)cc2n2nc(-c3ccsc3)nc12
0.67 | 14.5 nM |  | Oc1nc2ccc(Cl)cc2n2nc(-c3ccco3)nc12
0.77 | 13.2 nM |  | Oc1nc2ccc(Br)cc2n2nc(-c3ccco3)nc12
0.84 | 9.8 nM |  | Oc1nc2ccc(Cl)cc2n2nc(-c3ccoc3)nc12
1.04 | 8.9 nM |  | Oc1nc2ccccc2n2nc(-c3ccccc3F)nc12
 | 5.4 nM |  | COc1ccc(-c2nc3c(=O)[nH]c4ccc(Cl)cc4n3n2)cc1
0.77 | 2.9 nM |  | Oc1nc2ccc(Cl)cc2n2nc(-c3ccccc3F)nc12

Source: ChEMBL document CHEMBL1127446, “Structure-activity relationships of 1,2,4-triazolo[1,5-a] quinoxalines and their 1-deaza analogues imidazo[1,2-a]quinoxalines at the benzodiazepine receptor” (J Med Chem, 1994)
